Here are results for 21 molecules from ChEMBL document CHEMBL1938356, “Structure-activity relationship of salicylic acid derivatives on inhibition of TNF-α dependent NFκB activity: Implication on anti-inflammatory effect of N-(5-chlorosalicyloyl)phenethylamine against experimental colitis” (Eur J Med Chem, 2012).

Activity calls are given as the source filed them. The calls are words filed in the database; no cut-off is given here. A value given as a limit tells only on which side of the number the result lay.

Assay [1] concerns HCT-116. The assay can be described thus: Inhibition of TNF-alpha-induced NF-kappaB activation in human HCT116 cells at 1 mM after 6 hrs by luciferase reporter gene assay. It counts as cell-based. An outline of the steps:
(§1)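 HCT116 cells at 50-60% confluence were cotransfected (Fugene) with an NFκB-dependent firefly luciferase plasmid and CMV Renilla plasmid (4 ng). After 24 h, cells received TNF-α (1 ng/ml) plus compound for 6 h, then were lysed. Dual-luciferase read-out, firefly normalized to Renilla. IC50 came from varied concentrations.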

Assay [2] deals with RAW264.7. In words: Inhibition of NF-kappaB-mediated iNOS protein expression in LPS-stimulated mouse RAW264.7 cells at 1 to 4 mM by Western blot analysis. The class given is cell-based. The procedure, abridged:
(§2)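 RAW264.7 cells in DMEM with 10% FBS were pretreated with a range of drug concentrations and stimulated with LPS. iNOS was immunoblotted in whole-cell lysates (30-40 µg), α-tubulin served as loading control, in duplicate.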
For orientation: A western blot detects proteins with antibodies after separation by electrophoresis.

Assay [3] is described as follows: (§3) Inhibition of TNF-alpha-induced NF-kappaB activation in human HCT116 cells after 6 hrs by luciferase reporter gene assay. The class given is cell-based. The settings on record: HCT-116, 6 h. The procedure, abridged: as §1
A general note: In a reporter assay the amount or activity of a reporter protein is the signal.

Assay [4] relates to HCT-116. The description is as §3. The class given is cell-based. The procedure, abridged: as §1
The test system of assay [5] is RAW264.7. In words: Inhibition of NF-kappaB-mediated iNOS protein expression in LPS-stimulated mouse RAW264.7 cells at 0.1 mM by Western blot analysis. The class given is cell-based. The procedure, abridged: (§4)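 RAW264.7 cells grown in DMEM with 10% FBS were pretreated 1 h with drug, then stimulated with LPS (1 ng/ml) for 6 h. iNOS was immunoblotted in whole-cell lysates (30-40 µg) with a polyclonal antibody, α-tubulin served as loading control, in duplicate.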

The subject of assay [6] is Rattus norvegicus. In words: Antiinflammatory activity against trinitrobenzenesulfonic acid-induced colitis in rat assessed as decrease in CINC-3 protein at 300 uM administered rectally QD for 6 days. It counts as functional, organism-based. An outline of the steps:
(§5)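 TNBS colitis in rats: after a 24 h fast with free access to water and light ether anaesthesia, TNBS (15 mg/0.3 ml/rat in 50% aqueous ethanol) was instilled through a rectal cannula whose tip sat 8 cm proximal to the anus. From day 3, drug in PBS (500 µL; 100 or 300 µM, or sodium 5-aminosalicylate 30 mM) was given rectally once daily for 6 days, then rats were sacrificed.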

Assay [7] relates to Rattus norvegicus. The assay can be described thus: Antiinflammatory activity against trinitrobenzenesulfonic acid-induced colitis in rat assessed as decrease in COX2 protein at 300 uM administered rectally QD for 6 days. The class given is functional, organism-based. The procedure, abridged:
as §5

The subject of assay [8] is Rattus norvegicus. The assay can be described thus: Antiinflammatory activity against trinitrobenzenesulfonic acid-induced colitis in rat assessed as decrease in COX2 protein administered rectally QD for 6 days. The class given is functional, organism-based. An outline of the steps: as §5
The test system of assay [9] is Rattus norvegicus. The assay can be described thus: Antiinflammatory activity against trinitrobenzenesulfonic acid-induced colitis in rat assessed as decrease in myeloperoxidase activity at 300 uM administered rectally QD for 6 days. The class given is functional. Details: scale not given: the % may be the effect or the level left. The procedure, abridged:
as §5

Assay [10] relates to Rattus norvegicus. In words: Antiinflammatory activity against trinitrobenzenesulfonic acid-induced colitis in rat assessed as decrease in myeloperoxidase activity at 100 uM administered rectally QD for 6 days. The class given is functional. On the set-up: scale not given: the % may be the effect or the level left. The procedure, abridged: as §5
The subject of assay [11] is Rattus norvegicus. The assay can be described thus: Antiinflammatory activity against trinitrobenzenesulfonic acid-induced colitis in rat assessed as decrease in CINC2 protein expression administered rectally QD for 6 days. It counts as functional, organism-based.
Assay [12] concerns Rattus norvegicus. The assay can be described thus: Antiinflammatory activity against trinitrobenzenesulfonic acid-induced colitis in rat assessed as healing of damaged colon at 300 uM administered rectally QD for 6 days. It counts as functional, organism-based. The procedure, abridged:
as §5

Assay [13] relates to Rattus norvegicus. In words: Antiinflammatory activity against trinitrobenzenesulfonic acid-induced colitis in rat assessed as healing of damaged colon administered rectally QD for 6 days. It counts as functional, organism-based. An outline of the steps:
as §5

The subject of assay [14] is RAW264.7. In words: Inhibition of NF-kappaB-mediated iNOS protein expression in LPS-stimulated mouse RAW264.7 cells at 0.25 mM by Western blot analysis. The class given is cell-based. An outline of the steps:
as §4

Assay [15] has as its system RAW264.7. In words: Inhibition of NF-kappaB-mediated iNOS protein expression in LPS-stimulated mouse RAW264.7 cells at 0.5 to 2 mM by Western blot analysis. It counts as cell-based. An outline of the steps:
as §2

Assay [16] deals with RAW264.7. As to conditions: Mus musculus, 5 mM.
For assay [17], the system named is RAW264.7. The settings on record: Mus musculus, 2 to 4 mM.
Assay [18] concerns Rattus norvegicus. In words: Antiinflammatory activity against trinitrobenzenesulfonic acid-induced colitis in rat assessed as decrease in COX2 protein at 30 mM administered rectally QD for 6 days. The class given is functional, organism-based. The procedure, abridged:
as §5

Assay [19] relates to Rattus norvegicus. In words: Antiinflammatory activity against trinitrobenzenesulfonic acid-induced colitis in rat assessed as healing of damaged colon at 30 mM administered rectally QD for 6 days. It counts as functional, organism-based. An outline of the steps:
as §5

Assay [20] has as its system Rattus norvegicus. In words: Antiinflammatory activity against trinitrobenzenesulfonic acid-induced colitis in rat assessed as decrease in CINC2 protein expression at 30 mM administered rectally QD for 6 days. It counts as functional, organism-based.
For assay [21], the system named is Rattus norvegicus. The assay can be described thus: Antiinflammatory activity against trinitrobenzenesulfonic acid-induced colitis in rat assessed as decrease in myeloperoxidase activity at 30 mM administered rectally QD for 6 days. The class given is functional, organism-based. An outline of the steps: as §5

For the molecule `NC(=O)c1ccccc1O`, the inhibition entry in assay [1] and in assay [2] was “Active” in each case.

The IC50 is the concentration that inhibits the measured activity by half. In turn, `CNC(=O)c1cc(Cl)ccc1O` returned an IC50 in assay [3] of over 250 µM.

For `COC(=O)c1ccccc1O`, the inhibition result in assay [1] is “Active”.

`CCCCCCNC(=O)c1cc(Cl)ccc1O` registered an IC50 in [3] of 95 µM.

Regarding `O=C(c1cc(Cl)ccc1O)N1CCN(c2ccccc2)CC1`, the IC50 in assay [3] is over 250 µM.

`CN1CCN(C(=O)c2cc(Cl)ccc2O)CC1` showed an IC50 in assay [3] of over 250 µM.

As for `O=C(NCCCc1ccccc1)c1cc(Cl)ccc1O`, the inhibition result in assay [4] was “Dose-dependent effect”. The molecule also gave an IC50 in assay [3] of 17 µM. Besides, the inhibition result in assay [5] was “Active”.

`O=C(c1cc(Cl)ccc1O)N1CCNCC1` yielded an IC50 in assay [3] of over 250 µM.

Take `O=C(O)c1cc(Cl)ccc1O`: the inhibition entry in [1] and in assay [2] was “Active” throughout.

As to `O=C(NCc1ccccc1)c1cc(Cl)ccc1O`, in assay [3], the IC50 came out at 105 µM.

Take `O=C(NCCc1ccccc1)c1cc(Cl)ccc1O`: the result in assay [6], in [7] and in [12] was Active. The inhibition entry in [4] was “Dose-dependent effect”. In assay [3], this molecule registered an IC50 of 15 µM. In addition, the Activity result in assay [8] is “Dose-dependent effect”; in [9], 35%; in [10] it was 60%; in assay [11], “Dose-dependent effect”; in assay [13], “Dose-dependent effect”. Moreover, the inhibition result in assay [5] was “Active”.

In assay [3], `O=C(c1cc(Cl)ccc1O)N1CCOCC1` had an IC50 of over 250 µM.

In [3], `O=C(c1cc(Cl)ccc1O)N1CCCCC1` returned an IC50 of over 250 µM.

With `O=C(NCCc1ccc(O)cc1)c1cc(Cl)ccc1O`, the inhibition entry in assay [4] is “Dose-dependent effect”. The same molecule yielded an IC50 in [3] of 91 µM. Moreover, the inhibition result in [14] was “Active”.

Turning to `NC(=O)c1cc(Cl)ccc1O`, in [15], the inhibition result is “Active”.

As to `O=C(O)c1ccccc1O`, the inhibition entry in [16], in assay [1] and in [17] was “Active” each time.

In the case of `Nc1ccc(O)c(C(=O)O)c1`, the result in [18], in assay [19], in [20] and in assay [21] was Active. The inhibition result in assay [1] was “Active”.

Take `CN(C)C(=O)c1cc(Cl)ccc1O`: in [3], the IC50 was over 250 µM.

In the case of `CC(=O)Oc1ccccc1C(=O)O`, the inhibition entry in assay [1] was “Active”.

Regarding `O=C(O)c1cc([N+](=O)[O-])ccc1O`, in assay [1], the inhibition result was “Active”.

Take `O=C(O)c1cc(-c2ccc(F)cc2F)ccc1O`: in [1], the inhibition result is “Active”.
